Measurements from different studies.
Compare with care: the assays were run in different laboratories.
Mode: inhibitor
SIRT1: NAD-dependent protein deacetylase sirtuin-1 (SIRT1, Homo sapiens, UniProt Q96EB6)
XDH: Xanthine dehydrogenase/oxidase (XDH, Bos taurus, UniProt P80457)
SPHK2: Sphingosine kinase 2 (SPHK2, Homo sapiens, UniProt Q9NRA0)
SLC7A5: Large neutral amino acids transporter small subunit 1 (SLC7A5, Homo sapiens, UniProt Q01650)

Structure (SMILES)	target	read-out	method	concentration	inhibition
CCCCCCCCCCCCNC(=S)NCCCC[C@H](NC(=O)OCc1ccccc1)C(=O)N[C@@H](Cc1c[nH]c2ccccc12)C(=O)N[C@@H](CCCCN)C(N)=O	SIRT1	enzyme activity	–	10 µM	71%
CCCCCc1cc(=O)c2cc(Cl)cc(Br)c2o1	SIRT1	enzyme activity	fluorescence	200 µM	9.8%
O=Cc1ccc(O)cc1	XDH	enzyme activity	absorbance	200 µg/mL	6.5%
CN(C)C1CCN(CC#Cc2nn(C3CCCC3)c3nc(NCc4ccccc4)ncc23)C1 (stereo not shown)	Protein kinase C theta type (PRKCQ, Homo sapiens, UniProt Q04759)	enzyme activity	FRET	10 µM	13%
O=C(CSc1nc2nccnc2c(=O)n1CCc1ccccc1)Nc1nccs1	SPHK2	enzyme activity	–	10 µM	0%
CCCCCCCCCCCCCC(=O)NCCCC[C@H](NS(C)(=O)=O)C(=O)N[C@H](C)C(=O)N[C@@H](CCCNC(=N)N)C(N)=O	SIRT1	enzyme activity	–	10 µM	23%
Oc1ncnc2[nH]ncc12	XDH	enzyme activity	absorbance	50 µg/mL	98.7%
O=C(NC1CCC1)[C@H](Cc1c[nH]c2ccccc12)NC(=O)[C@H](CCCCNC(=S)NCCn1nn[nH]c1=O)NS(=O)(=O)c1cccc(F)c1	SIRT1	enzyme activity	–	10 µM	17%
O=C(O)c1ccc(O)cc1	XDH	enzyme activity	absorbance	100 µg/mL	14.7%
CCc1ccc(CCc2ccc(-c3noc([C@@H]4CCCN4C(=N)N)n3)cc2C(F)(F)F)cc1	SPHK2	enzyme activity	radiometric	0.3 µM	63%
OCCc1ccc(O)c(O)c1	XDH	enzyme activity	absorbance	200 µg/mL	12.5%
Cc1ccc(S(=O)(=O)n2cc(CCC3CC(=O)c4cc(Cl)cc(Br)c4O3)c3ccccc32)cc1 (stereo not shown)	SIRT1	enzyme activity	fluorescence	200 µM	23%
N[C@@H](Cc1cccc(C(=O)Oc2ccccc2)c1)C(=O)O	SLC7A5	transporter uptake	radiometric	200 µM	85%
CCCCNC(=S)NCCCC[C@H](NS(=O)(=O)c1cccc(F)c1)C(=O)N[C@@H](Cc1c[nH]c2ccccc12)C(=O)NC1CCC1	SIRT1	enzyme activity	–	1 µM	> 95%
CCCCCC=CCOc1ccc(-c2noc([C@@H]3CCCN3C(=N)N)n2)cc1C(F)(F)F (mixture of isomers)	SPHK2	enzyme activity	radiometric	0.3 µM	40%
CNC(=O)c1cc(Oc2ccc(NC(=O)Nc3ccc(Cl)c(C(F)(F)F)c3)cc2)ccn1	Platelet-derived growth factor receptor alpha (PDGFRA, Homo sapiens, UniProt P16234)	enzyme activity	–	10 µM	95%
[H]/N=C(\N)N1CCC[C@H]1c1nc(-c2ccc(OCC=CCCCC)c(C(F)(F)F)c2)no1	SPHK2	enzyme activity	radiometric	0.3 µM	48%
N[C@@H](CCCCNC(=O)c1ccccc1)C(=O)O	SLC7A5	transporter uptake	radiometric	200 µM	38%
CCCCCC1CCc2cc(Cl)cc(Br)c2O1 (stereo not shown)	SIRT1	enzyme activity	fluorescence	200 µM	-5.2%
[H]/N=C(\N)N1CCC[C@H]1c1nc(-c2ccc(OCC=Cc3ccc(C(F)(F)F)cc3)c(C(F)(F)F)c2)no1	SPHK2	enzyme activity	radiometric	0.3 µM	75%
CCCCCC1CC(=O)c2cc(Cl)ccc2O1 (stereo not shown)	SIRT1	enzyme activity	fluorescence	200 µM	2.7%
CCCCCCCCCCCCNC(=S)NCCCC[C@H](NC(=O)C1CCCCC1)C(=O)N[C@H](C)C(=O)N[C@@H](CCCNC(=N)N)C(N)=O	SIRT1	enzyme activity	–	1 µM	44%
